Measured values published in ChEMBL document CHEMBL1122465, “Transport of antimicrobial agents using peptide carrier systems: anticandidal activity of m-fluorophenylalanine--peptide conjugates” (1983).
Values after ≈ are worked out from the molar mass of the structure shown. Square brackets hold non-standard residues; d marks the D form. Peptide text beside a SMILES is read from it. Phe(3-F) = N[C@@H](Cc1cccc(F)c1)C(=O)O

Experiments:
Assay type in all cases: functional
[1] = system: Candida albicans; experiment: Minimum inhibitory concentration was determined for Candida albicans strain 759, by a microtiter broth dilution assay
Procedure, shortened: (§1)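 Twofold broth dilution in yeast carbon base medium with 200 μg/mL sodium glutamate, compounds 250 to 0.25 μg/mL. Inoculum grown in YCB-glutamate 15 h at 37 °C; final ~10⁴ cfu/mL. Incubated at 37 °C, read at 24 and 48 h for growth inhibition; MIC taken as lowest inhibiting concentration.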

[2] = system: Candida albicans; experiment: Minimum inhibitory concentration was determined for Candida albicans strain B311, by a microtiter broth dilution assay; procedure, shortened: as §1
[3] = system: Candida albicans; experiment: Zone developed against Candida albicans, when a 12.5 ug/disc was added
[4] = system: Candida albicans; experiment: Zone developed against Candida albicans, when a 25.0 ug/disc was added
[5] = system: Candida albicans; experiment: Zone developed against Candida albicans, when a 3.0 ug/disc was added
[6] = system: Candida albicans; experiment: Zone developed against Candida albicans, when a 6.0 ug/disc was added
[7] = system: Candida albicans; experiment: Zone developed against Candida albicans B-311, when a 12.5 ug/disc was added
[8] = system: Candida albicans; experiment: Zone developed against Candida albicans, when a 25.0 ug/disc was added; 25-31

Q: How did the MIC [1] turn out when `CSCC[C@H](NC(=O)[C@H](CCSC)NC(=O)[C@H](N)Cc1cccc(F)c1)C(=O)O` was run?
A: > 250 µg/mL

Q: And the MIC [2]?
A: > 250 µg/mL

Q: `C[C@H](NC(=O)[C@H](N)Cc1cccc(F)c1)C(=O)O` was tested. Which MIC [1] did it give?
A: > 200 µg/mL

Q: And the MIC [2]?
A: > 200 µg/mL

Q: With `C[C@H](N)C(=O)N[C@@H](C)C(=O)N[C@@H](Cc1cccc(F)c1)C(=O)O` (H-Ala-Ala-[Phe(3-F)]-OH) as the compound, how does the MIC [1] read?
A: 63 µg/mL (≈ 194 µM)

Q: What about the MIC [2] of the same compound?
A: 2 µg/mL (≈ 6.15 µM)

Q: Which Zone size [3] does the source give for `C[C@H](N)C(=O)N[C@@H](C)C(=O)N[C@@H](C)C(=O)O.C[C@H](NC(=O)[C@@H](N)Cc1cccc(F)c1)C(=O)O` here?
A: 0 mm

Q: And the Zone size [4]?
A: 0 mm

Q: What about the Zone size [5] of the same compound?
A: 0 mm

Q: And the Zone size [6]?
A: 0 mm

Q: Which Zone size [7] does the source give for `CC[C@H](C)[C@H](N)C(=O)O.C[C@H](NC(=O)[C@H](C)NC(=O)[C@@H](N)Cc1cccc(F)c1)C(=O)O` here?
A: 27 mm

Q: `C[C@H](NC(=O)[C@H](C)NC(=O)[C@@H](N)Cc1cccc(F)c1)C(=O)O.O=C(O)[C@@H]1CCCN1` was tested. Which Zone size [7] did it give?
A: 27 mm

Q: Which Zone size [7] does the source give for `C[C@H](NC(=O)[C@H](C)NC(=O)[C@@H](N)Cc1cccc(F)c1)C(=O)O.N[C@@H](Cc1ccccc1)C(=O)O` here?
A: 0 mm

Q: Which MIC [1] does the source give for `N[C@@H](Cc1cccc(F)c1)C(=O)O` here?
A: > 250 µg/mL

Q: What about the MIC [2] of the same compound?
A: > 250 µg/mL

Q: With `C[C@H](NC(=O)[C@H](C)NC(=O)[C@H](N)Cc1cccc(F)c1)C(=O)O` as the compound, how does the MIC [1] read?
A: > 250 µg/mL

Q: What about the MIC [2] of the same compound?
A: > 250 µg/mL

Q: How did the Zone size [7] turn out when `C[C@H](NC(=O)[C@H](C)NC(=O)[C@@H](N)Cc1cccc(F)c1)C(=O)O.N[C@@H](Cc1c[nH]cn1)C(=O)O` was run?
A: 25 mm

Q: For `C[C@H](NC(=O)[C@H](C)NC(=O)[C@@H](N)Cc1cccc(F)c1)C(=O)O.N[C@@H](Cc1c[nH]c2ccccc12)C(=O)O`, which Zone size [7] is on record?
A: 24 mm

Q: What does the source list for `C[C@H](N)C(=O)N[C@@H](C)C(=O)N[C@@H](C)C(=O)O.C[C@H](NC(=O)[C@H](C)NC(=O)[C@@H](N)Cc1cccc(F)c1)C(=O)O`?
A: Zone size [3]: 0 mm; Zone size [4]: 0 mm; Zone size [5]: 0 mm; Zone size [6]: 0 mm

Q: For `CSCC[C@H](NC(=O)[C@H](CCSC)NC(=O)[C@@H](N)Cc1cccc(F)c1)C(=O)O`, which MIC [1] is on record?
A: 63 µg/mL (≈ 141 µM)

Q: And the MIC [2]?
A: 8 µg/mL (≈ 18 µM)

Q: For `C[C@H](NC(=O)[C@H](C)NC(=O)[C@@H](N)Cc1cccc(F)c1)C(=O)O.N[C@@H](CC(=O)O)C(=O)O`, which Zone size [7] is on record?
A: 26 mm

Q: For `C[C@H](N)C(=O)N[C@@H](C)C(=O)O.C[C@H](NC(=O)[C@@H](N)Cc1cccc(F)c1)C(=O)O`, which Zone size [3] is on record?
A: 0 mm

Q: What about the Zone size [4] of the same compound?
A: 0 mm

Q: What about the Zone size [5] of the same compound?
A: 0 mm

Q: And the Zone size [6]?
A: 0 mm

Q: `C[C@H](NC(=O)[C@@H](N)Cc1cccc(F)c1)C(=O)O` was tested. Which MIC [1] did it give?
A: 4 µg/mL (≈ 15.7 µM)

Q: And the MIC [2]?
A: 2 µg/mL (≈ 7.87 µM)

Q: With `C[C@H](N)C(=O)N[C@@H](C)C(=O)O.C[C@H](NC(=O)[C@H](C)NC(=O)[C@@H](N)Cc1cccc(F)c1)C(=O)O` as the compound, how does the Zone size [3] read?
A: 18 mm

Q: And the Zone size [4]?
A: 24 mm

Q: And the Zone size [5]?
A: 0 mm

Q: What about the Zone size [6] of the same compound?
A: 16 mm

Q: Which results are given for `C[C@H](NC(=O)[C@H](C)NC(=O)[C@@H](N)Cc1cccc(F)c1)C(=O)O`?
A: MIC [1]: 2 µg/mL (≈ 6.15 µM); MIC [2]: 0.5 µg/mL (≈ 1.54 µM); Zone size [7]: 24 mm

Q: How did the Zone size [3] turn out when `C[C@H](NC(=O)CN)C(=O)O.C[C@H](NC(=O)[C@@H](N)Cc1cccc(F)c1)C(=O)O` was run?
A: 0 mm

Q: What about the Zone size [8] of the same compound?
A: 25 mm

Q: What about the Zone size [5] of the same compound?
A: 0 mm

Q: What about the Zone size [6] of the same compound?
A: 0 mm

Q: Which Zone size [3] does the source give for `C[C@H](NC(=O)CN)C(=O)O.C[C@H](NC(=O)[C@H](C)NC(=O)[C@@H](N)Cc1cccc(F)c1)C(=O)O` here?
A: 18 mm

Q: What about the Zone size [4] of the same compound?
A: 25 mm

Q: What about the Zone size [5] of the same compound?
A: 0 mm

Q: What about the Zone size [6] of the same compound?
A: 0 mm

Q: Which results are given for `C[C@H](NC(=O)[C@@H](N)Cc1cccc(F)c1)C(=O)O.NCC(=O)N[C@@H](Cc1ccccc1)C(=O)O`?
A: Zone size [3]: 0 mm; Zone size [4]: 0 mm; Zone size [5]: 0 mm; Zone size [6]: 0 mm

Q: Which Zone size [3] does the source give for `C[C@H](NC(=O)[C@H](C)NC(=O)[C@@H](N)Cc1cccc(F)c1)C(=O)O.NCC(=O)N[C@@H](Cc1ccccc1)C(=O)O` here?
A: 0 mm

Q: What about the Zone size [4] of the same compound?
A: 0 mm

Q: What about the Zone size [5] of the same compound?
A: 0 mm

Q: And the Zone size [6]?
A: 0 mm
